Reference: ChEMBL document CHEMBL5303300, “EUbOPEN Chemogenomics Library - Multiplex” (2023)
Where “and” joins values, the source holds several entries; their conditions need not be identical. Identical values can stand only once.

Key:
Assay type in all cases: toxicity, cell-based
[1] = system: HEK-293T; test: Multiplex assay against HEK293T; settings: human, number of replicates 2
Summary of the method: (§1)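 Imaging took place on a CQ1 microscope at 37°C and 5% CO2 once compound had been added to live cells stained at seeding with Hoechst33342, BioTracker Green Microtubule Cytoskeleton Dye, MitoTracker Red and Annexin V Alexa Fluor 680. CellPathfinder machine-learning gating classed cells as Hoechst high-intensity objects or normal cells, classed normal cells as having healthy, pyknosed or fragmented nuclei, and classed pyknosed cells as mitotic or apoptotic. Tubulin, mitochondrial-mass and membrane-permeability phenotypes are per cents of the healthy-nucleus cells.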

[2] = system: U2OS; test: Multiplex assay against U2OS; settings: human, number of replicates 2; summary of the method: as §1
[3] = system: Fibroblast; test: Multiplex assay against human fibroblast; settings: number of replicates 2; summary of the method: as §1
[4] = 12 h, 0 µM, compound concentration 0 uM
[5] = 12 h, 1 µM, compound concentration 1 uM
[6] = 24 h, 0 µM, compound concentration 0 uM
[7] = 24 h, 1 µM, compound concentration 1 uM
[8] = 48 h, 0 µM, compound concentration 0 uM
[9] = 48 h, 1 µM, compound concentration 1 uM

`COc1cc(C(N)=O)ccc1Nc1ncc2c(n1)N(CCC(C)C)[C@H](C)C(=O)N2C` was tested, and the “Population Apoptotic (%)” value [1, 4] was 47% and 52%, the “Population Fragmented Nuclei (%)” value [1, 4] was 3% and 2% and the “Population Healthy Nuclei (%)” value [1, 4] was 86% and 88%. For the same compound, the “Population Hoechst High Intensity Objects (%)” value [1, 4] was 2%, the “Population Membrane Permeable-Phenotype (%)” value [1, 4] was 4% and 10% and the “Population Mitochondria Different-Phenotype (%)” value [1, 4] was 31% and 35%. The “Population Mitotic Cells (%)” value [1, 4] was 52% and 47%, the “Population Normal (%)” value [1, 4] was 97% and the “Population Pyknosed Nuclei (%)” value [1, 4] was 10% and 9%. For the same compound, the “Population Tubulin-Different-Phenotype (%)” value [1, 4] was 82% and 95%, the “Total Cell Count” value [1, 4] was 540 and 476 and the “Population Apoptotic (%)” value [1, 5] was 62% and 60%. For the same compound, the “Population Fragmented Nuclei (%)” value [1, 5] was 1% and 4%, the “Population Healthy Nuclei (%)” value [1, 5] was 73% and 75% and the “Population Hoechst High Intensity Objects (%)” value [1, 5] was 8% and 7%. The “Population Membrane Permeable-Phenotype (%)” value [1, 5] was 2%, the “Population Mitochondria Different-Phenotype (%)” value [1, 5] was 38% and 28% and the “Population Mitotic Cells (%)” value [1, 5] was 37% and 39%. For the same compound, the “Population Normal (%)” value [1, 5] was 91% and 92%, the “Population Pyknosed Nuclei (%)” value [1, 5] was 24% and 20% and the “Population Tubulin-Different-Phenotype (%)” value [1, 5] was 64% and 58%. The “Total Cell Count” value [1, 5] was 432 and 456, the “Population Apoptotic (%)” value [1, 6] was 67% and 50% and the “Population Fragmented Nuclei (%)” value [1, 6] was 4% and 5%. The “Population Healthy Nuclei (%)” value [1, 6] was 88%, the “Population Hoechst High Intensity Objects (%)” value [1, 6] was 3% and 2% and the “Population Membrane Permeable-Phenotype (%)” value [1, 6] was 1% and 2%. The “Population Mitochondria Different-Phenotype (%)” value [1, 6] was 44% and 59%, the “Population Mitotic Cells (%)” value [1, 6] was 32% and 50% and the “Population Normal (%)” value [1, 6] was 96% and 97%. For the same compound, the “Population Pyknosed Nuclei (%)” value [1, 6] was 6%, the “Population Tubulin-Different-Phenotype (%)” value [1, 6] was 81% and 96% and the “Total Cell Count” value [1, 6] was 464 and 423. For the same compound, the “Population Apoptotic (%)” value [1, 7] was 75% and 68%, the “Population Fragmented Nuclei (%)” value [1, 7] was 5% and the “Population Healthy Nuclei (%)” value [1, 7] was 69% and 76%. The “Population Hoechst High Intensity Objects (%)” value [1, 7] was 8% and 6%, the “Population Membrane Permeable-Phenotype (%)” value [1, 7] was 1% and the “Population Mitochondria Different-Phenotype (%)” value [1, 7] was 34% and 32%. For the same compound, the “Population Mitotic Cells (%)” value [1, 7] was 24% and 31%, the “Population Normal (%)” value [1, 7] was 91% and 93% and the “Population Pyknosed Nuclei (%)” value [1, 7] was 25% and 18%. The “Population Tubulin-Different-Phenotype (%)” value [1, 7] was 38% and 35%, the “Total Cell Count” value [1, 7] was 461 and 420 and the “Population Apoptotic (%)” value [1, 8] was 72% and 75%. The “Population Fragmented Nuclei (%)” value [1, 8] was 16% and 11%, the “Population Healthy Nuclei (%)” value [1, 8] was 78% and 80% and the “Population Hoechst High Intensity Objects (%)” value [1, 8] was 3%. The “Population Membrane Permeable-Phenotype (%)” value [1, 8] was 1% and 3%, the “Population Mitochondria Different-Phenotype (%)” value [1, 8] was 39% and 55% and the “Population Mitotic Cells (%)” value [1, 8] was 28% and 24%. For the same compound, the “Population Normal (%)” value [1, 8] was 96%, the “Population Pyknosed Nuclei (%)” value [1, 8] was 5% and 7% and the “Population Tubulin-Different-Phenotype (%)” value [1, 8] was 63% and 89%. The “Total Cell Count” value [1, 8] was 505 and 420, the “Population Apoptotic (%)” value [1, 9] was 72% and 73% and the “Population Fragmented Nuclei (%)” value [1, 9] was 8% and 11%. The “Population Healthy Nuclei (%)” value [1, 9] was 72% and 76%, the “Population Hoechst High Intensity Objects (%)” value [1, 9] was 5% and 4% and the “Population Membrane Permeable-Phenotype (%)” value [1, 9] was 1%. The “Population Mitochondria Different-Phenotype (%)” value [1, 9] was 14% and 17%, the “Population Mitotic Cells (%)” value [1, 9] was 27% and 26% and the “Population Normal (%)” value [1, 9] was 94% and 95%. The “Population Pyknosed Nuclei (%)” value [1, 9] was 19% and 12%, the “Population Tubulin-Different-Phenotype (%)” value [1, 9] was 24% and 20% and the “Total Cell Count” value [1, 9] was 520 and 517. The “Population Apoptotic (%)” value [2, 4] was 42% and 75%, the “Population Healthy Nuclei (%)” value [2, 4] was 45% and 69% and the “Population Hoechst High Intensity Objects (%)” value [2, 4] was 0%. The “Population Membrane Permeable-Phenotype (%)” value [2, 4] was 31% and 42%, the “Population Mitochondria Different-Phenotype (%)” value [2, 4] was 15% and 27% and the “Population Mitotic Cells (%)” value [2, 4] was 57% and 24%. The “Population Normal (%)” value [2, 4] was 100%, the “Population Pyknosed Nuclei (%)” value [2, 4] was 16% and 18% and the “Population Tubulin-Different-Phenotype (%)” value [2, 4] was 78% and 56%. The “Population Apoptotic (%)” value [2, 5] was 100% and 61%, the “Population Healthy Nuclei (%)” value [2, 5] was 66% and 76% and the “Population Hoechst High Intensity Objects (%)” value [2, 5] was 0%. For the same compound, the “Population Membrane Permeable-Phenotype (%)” value [2, 5] was 7% and 1%, the “Population Normal (%)” value [2, 5] was 100% and the “Population Pyknosed Nuclei (%)” value [2, 5] was 4% and 14%. The “Population Tubulin-Different-Phenotype (%)” value [2, 5] was 92% and 81%, the “Population Apoptotic (%)” value [2, 6] was 100% and 89% and the “Population Fragmented Nuclei (%)” value [2, 6] was 46% and 22%. The “Population Healthy Nuclei (%)” value [2, 6] was 41% and 54%, the “Population Hoechst High Intensity Objects (%)” value [2, 6] was 0% and the “Population Membrane Permeable-Phenotype (%)” value [2, 6] was 76% and 33%. The “Population Mitochondria Different-Phenotype (%)” value [2, 6] was 70% and 40%, the “Population Mitotic Cells (%)” value [2, 6] was 0% and 10% and the “Population Normal (%)” value [2, 6] was 100%. The “Population Pyknosed Nuclei (%)” value [2, 6] was 12% and 23%, the “Population Tubulin-Different-Phenotype (%)” value [2, 6] was 88% and 47% and the “Population Apoptotic (%)” value [2, 7] was 66% and 94%. The “Population Healthy Nuclei (%)” value [2, 7] was 32% and 73%, the “Population Hoechst High Intensity Objects (%)” value [2, 7] was 0% and the “Population Normal (%)” value [2, 7] was 100%. For the same compound, the “Population Pyknosed Nuclei (%)” value [2, 7] was 12% and 8%, the “Population Tubulin-Different-Phenotype (%)” value [2, 7] was 87% and 85% and the “Population Apoptotic (%)” value [2, 8] was 75% and 95%. For the same compound, the “Population Fragmented Nuclei (%)” value [2, 8] was 57% and 39%, the “Population Healthy Nuclei (%)” value [2, 8] was 34% and 30% and the “Population Hoechst High Intensity Objects (%)” value [2, 8] was 0%. For the same compound, the “Population Membrane Permeable-Phenotype (%)” value [2, 8] was 82% and 72%, the “Population Mitochondria Different-Phenotype (%)” value [2, 8] was 70% and the “Population Normal (%)” value [2, 8] was 100%. For the same compound, the “Population Tubulin-Different-Phenotype (%)” value [2, 8] was 76% and 82%, the “Population Apoptotic (%)” value [2, 9] was 100% and 84% and the “Population Fragmented Nuclei (%)” value [2, 9] was 61% and 25%. The “Population Hoechst High Intensity Objects (%)” value [2, 9] was 0%, the “Population Mitotic Cells (%)” value [2, 9] was 0% and 15% and the “Population Normal (%)” value [2, 9] was 100%. The “Population Pyknosed Nuclei (%)” value [2, 9] was 17% and 12%, the “Population Tubulin-Different-Phenotype (%)” value [2, 9] was 100% and 93% and the “Population Apoptotic (%)” value [3, 4] was 87% and 56%. The “Population Fragmented Nuclei (%)” value [3, 4] was 48% and 61%, the “Population Healthy Nuclei (%)” value [3, 4] was 41% and 32% and the “Population Hoechst High Intensity Objects (%)” value [3, 4] was 0%. For the same compound, the “Population Mitochondria Different-Phenotype (%)” value [3, 4] was 0% and 3%, the “Population Normal (%)” value [3, 4] was 100% and the “Population Pyknosed Nuclei (%)” value [3, 4] was 9% and 5%. For the same compound, the “Population Tubulin-Different-Phenotype (%)” value [3, 4] was 79% and 61%, the “Total Cell Count” value [3, 4] was 166 and 267 and the “Population Apoptotic (%)” value [3, 5] was 56% and 34%. For the same compound, the “Population Fragmented Nuclei (%)” value [3, 5] was 17% and 20%, the “Population Healthy Nuclei (%)” value [3, 5] was 57% and 64% and the “Population Hoechst High Intensity Objects (%)” value [3, 5] was 0%. For the same compound, the “Population Membrane Permeable-Phenotype (%)” value [3, 5] was 7% and 15%, the “Population Mitochondria Different-Phenotype (%)” value [3, 5] was 0% and 2% and the “Population Mitotic Cells (%)” value [3, 5] was 43% and 65%. For the same compound, the “Population Normal (%)” value [3, 5] was 99% and 100%, the “Population Pyknosed Nuclei (%)” value [3, 5] was 25% and 15% and the “Population Tubulin-Different-Phenotype (%)” value [3, 5] was 22% and 28%. For the same compound, the “Total Cell Count” value [3, 5] was 148 and 165, the “Population Apoptotic (%)” value [3, 6] was 80% and 69% and the “Population Fragmented Nuclei (%)” value [3, 6] was 54% and 72%. For the same compound, the “Population Healthy Nuclei (%)” value [3, 6] was 29% and 21%, the “Population Hoechst High Intensity Objects (%)” value [3, 6] was 0% and the “Population Membrane Permeable-Phenotype (%)” value [3, 6] was 17% and 9%. For the same compound, the “Population Mitochondria Different-Phenotype (%)” value [3, 6] was 4% and 7%, the “Population Mitotic Cells (%)” value [3, 6] was 19% and 30% and the “Population Normal (%)” value [3, 6] was 100%. For the same compound, the “Population Tubulin-Different-Phenotype (%)” value [3, 6] was 78% and 65%, the “Total Cell Count” value [3, 6] was 162 and 237 and the “Population Apoptotic (%)” value [3, 7] was 54% and 61%. The “Population Fragmented Nuclei (%)” value [3, 7] was 13% and 27%, the “Population Healthy Nuclei (%)” value [3, 7] was 65% and 56% and the “Population Hoechst High Intensity Objects (%)” value [3, 7] was 0%. The “Population Membrane Permeable-Phenotype (%)” value [3, 7] was 10% and 5%, the “Population Mitochondria Different-Phenotype (%)” value [3, 7] was 0% and the “Population Mitotic Cells (%)” value [3, 7] was 45% and 38%. For the same compound, the “Population Normal (%)” value [3, 7] was 100%, the “Population Pyknosed Nuclei (%)” value [3, 7] was 20% and 15% and the “Population Tubulin-Different-Phenotype (%)” value [3, 7] was 10% and 14%. The “Total Cell Count” value [3, 7] was 152 and 166, the “Population Apoptotic (%)” value [3, 8] was 82% and 80% and the “Population Fragmented Nuclei (%)” value [3, 8] was 64% and 84%. The “Population Healthy Nuclei (%)” value [3, 8] was 21% and 9%, the “Population Hoechst High Intensity Objects (%)” value [3, 8] was 0% and the “Population Membrane Permeable-Phenotype (%)” value [3, 8] was 18% and 8%. The “Population Mitochondria Different-Phenotype (%)” value [3, 8] was 0% and 8%, the “Population Mitotic Cells (%)” value [3, 8] was 17% and 20% and the “Population Normal (%)” value [3, 8] was 100%. The “Population Pyknosed Nuclei (%)” value [3, 8] was 13% and 6%, the “Population Tubulin-Different-Phenotype (%)” value [3, 8] was 64% and 56% and the “Total Cell Count” value [3, 8] was 171 and 241. The “Population Apoptotic (%)” value [3, 9] was 68% and 46%, the “Population Fragmented Nuclei (%)” value [3, 9] was 18% and 25% and the “Population Healthy Nuclei (%)” value [3, 9] was 66%. For the same compound, the “Population Hoechst High Intensity Objects (%)” value [3, 9] was 0%, the “Population Membrane Permeable-Phenotype (%)” value [3, 9] was 9% and 11% and the “Population Mitochondria Different-Phenotype (%)” value [3, 9] was 0%. The “Population Mitotic Cells (%)” value [3, 9] was 32% and 53%, the “Population Normal (%)” value [3, 9] was 100% and the “Population Pyknosed Nuclei (%)” value [3, 9] was 15% and 8%. For the same compound, the “Population Tubulin-Different-Phenotype (%)” value [3, 9] was 8% and 10% and the “Total Cell Count” value [3, 9] was 161 and 162.
